# High-throughput results (PubChem)
# hDAT+cocaine: human DAT dopamine uptake with cocaine, either direction. LLC-PK1 hDAT cells, [14C]-dopamine uptake with cocaine IC80; actives deviate in either direction. Q01959. B-score at 10 µM. hit rate 1.3% among 110,000;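 active = Z score or B-score, a plate-position-corrected score, falls beyond the plate's 99.7% confidence bounds, in either direction; inactive = both scores lie inside the 99.7% bounds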;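 also: scored against the spread of the other compound wells on the same plate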
# Calb biofilm kill: kills Candida albicans biofilms; C. albicans biofilm + clotrimazole, Alamar Blue; inhibition, % at 6 µM; hit rate 0.14% among 85,000;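 active = inhibition above 20%; inactive = inhibition below 20%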;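 also: preformed 24 hr biofilms exposed to compound for 48 hr; 0% = biofilm without compound and 100% = blank killed by clotrimazole plus chlorhexidine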
# D1 allo mod: allosteric modulators of human D1 dopamine receptor; hit rate 5.9% among 58,000; B-score at 10 µM; HEK293 D1, CRE-luciferase, dopamine EC30 potentiation; actives deviate in either direction; P21728;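 active = luminescence count or its row- and column-corrected plate score outside the 99.7% band of the plate's sample wells, on either side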
# Target sequence (P21728 whole entry, looked up): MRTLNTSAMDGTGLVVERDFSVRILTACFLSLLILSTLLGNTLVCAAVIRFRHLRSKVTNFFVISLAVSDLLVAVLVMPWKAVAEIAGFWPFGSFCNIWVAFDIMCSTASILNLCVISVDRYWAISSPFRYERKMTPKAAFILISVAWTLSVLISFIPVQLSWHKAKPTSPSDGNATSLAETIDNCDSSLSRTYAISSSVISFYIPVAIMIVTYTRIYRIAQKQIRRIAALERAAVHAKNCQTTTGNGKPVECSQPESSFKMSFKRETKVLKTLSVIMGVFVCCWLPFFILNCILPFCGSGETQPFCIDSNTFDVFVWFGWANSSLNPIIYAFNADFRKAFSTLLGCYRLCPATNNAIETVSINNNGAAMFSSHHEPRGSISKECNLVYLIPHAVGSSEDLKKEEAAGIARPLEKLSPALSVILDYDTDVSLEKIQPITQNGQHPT
# AP ELISA ortho: orthogonal test for alternative complement pathway inhibitors. inhibition, % at 5 µM. hit rate 0.08% among 62,000. Human serum alternative complement pathway, LPS-coated ELISA, C3 deposition; tested in compound mixtures;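 active = inhibition above 30% in each of the two pooled mixtures holding the compound, so the lower value exceeds 30%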;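 also: 0% = serum in Mg-EGTA without compound and 100% = EDTA serum blank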
#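 Test system: human serum alternative complement pathway, C3 deposition on LPS-coated wells; also added: Plate-bound LPS; doses: 5 µM per compound in ten-compound mixtures; schedule: 1 h at 37 °C; detection: Anti-C3 ELISA, OD 450 nm; evaluation: percent inhibition of C3 deposition onto LPS; repeats: two pool placements per compound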
# MMP-13 inhibitor: blocks human MMP13 activity; inhibition, % at 4 µM; P45452; hit rate 0.07% among 65,000; AID 570; MMP-13 fTHP FRET cleavage, Mca fluorescence;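 active = inhibition above the mean of compound-free control plate wells plus 3 SD, cut at about 14% in these data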;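 also: 0% = DMSO wells and 100% = wells with reference MMP-13 inhibitor after basal subtraction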
# * hit, by the source's call; i = inactive; / = no result shown. This excerpt belongs to a sample that is enriched for hits.
SMILES,hDAT+cocaine,Calb biofilm kill,D1 allo mod,AP ELISA ortho,MMP-13 inhibitor
Cc1ccc(S(=O)(=O)N(C)Cc2ccc(-c3nnc4n3CCC4)cc2)cc1,2.2*,10,0.21,7,2
Cc1ccc(C(=O)Nc2cccc(-c3cnc4ccccc4n3)c2)cc1,1.5,/,/,/,/
CCOC(=O)Cc1csc(NC(=O)c2ccc(Br)s2)n1,2.7*,0,-0.07,10,4
c1ccc(Nc2ccccc2Nc2ccccn2)nc1,0.69,7,0.47,4,2
CCCC(=O)OC1CC(C)N(C(=O)c2ccccc2)c2ccc(C)cc21 (stereo unspecified),1.6,3,/,/,/
O=C(NCc1ccc2c(c1)OCO2)c1cc2ncc(Br)cn2n1,-2.1*,7,0.11,5,1
O=C(CN(C(=O)CSc1nc2ccccc2o1)c1cccc(F)c1)NC1CCCCC1,-0.34,/,/,/,/
O=C(COc1ccc(Cl)cc1Cl)N(Cc1ccco1)C1CCS(=O)(=O)C1 (stereo unspecified),2.9*,5,0.24,1,2
CCN1CCN(c2cc(C)c3cc(NC(=O)c4cncc(Br)c4)ccc3n2)CC1,/,4,-1.8,7,7
CCn1c(=N)n(CCO)c2ccccc21,-0.015,3,-4.1*,-6,5
COC(=O)c1ccc(NC(=O)Cn2nc(SC)n(N)c2=S)cc1,-0.019,27*,0.04,1,0
COC(=O)c1sccc1NC(=O)Nc1ccc(Cl)c(Cl)c1,-7.9*,/,/,/,/
O=C(c1cc(-c2cccc(O)c2)on1)N1CCOCC1,-0.35,4,-5*,21,-2
C=CCOC(=O)c1[nH]c2c(c1C)C(=O)CC(c1cc(OC)c(OC)c(OC)c1)C2 (stereo unspecified),-0.36,-3,-3.2*,19,4
NC(=O)c1ccccc1N/C=C/C(=O)c1ccccc1,0.29,6,-2.5*,16,-32
COc1ccc([C@H]2/C=C\CN(Cc3ccc(N(C)C)cc3)[C@@H](C)C(=O)N2Cc2ccc(F)cc2)cc1,-0.31,/,/,/,/
CC1(c2nnc(-c3ccccc3)o2)CC(c2ccc([N+](=O)[O-])cc2)=NO1 (stereo unspecified),-0.8,/,/,/,/
O=C(Nc1ccc(O)cc1)c1ccc(C(=O)c2ccccc2)o1,0.13,8,-3.2*,20,8
N#CC1=C(N)Oc2cc(O)ccc2C1c1ccncc1 (stereo unspecified),0.31,7,/,13,0
CCn1c(SCC(=O)N2CCCc3ccccc32)nnc1-c1c[nH]c2ccccc12,0.99,2,0.26,-8,3
CN(C)c1ccc(C(=O)Nc2nc3c(s2)CCCC3)cc1,-0.62,/,-6*,8,-8
CC(O)(CS(=O)(=O)Cc1ccccc1)C(=O)Nc1cccc(C(F)(F)F)c1 (stereo unspecified),-2.8*,/,/,/,/
COc1ccc(CNS(=O)(=O)c2cccc(S(=O)(=O)N3CCOCC3)c2)cc1,-0.79,6,/,/,/
CC1(C)Cc2ccccc2/C(=C/C(=O)N2CCCCCC2)N1,0.72,-2,/,/,/
Cc1cc(C)n(-c2nnc3n2N=C(c2ccccc2)CS3)n1,-1.2,2,0.72,1,5
SMILES,hDAT+cocaine,Calb biofilm kill,D1 allo mod,AP ELISA ortho,MMP-13 inhibitor
C#CCOCCOCCOCCNc1nc(N2CCN(C(=O)C([C@@H](C)CC)n3cc(C(N)COC(=O)C(F)(F)F)nn3)CC2)nc(N2CCN(C(=O)C([C@@H](C)CC)n3cc(C(N)CC(C)C)nn3)CC2)n1 (stereo partly specified),-0.34,/,/,/,/
COc1ccc(Cc2nnc3c4cnn(C)c4ncn23)cc1,-7.4*,7,0.54,16,4
S=c1[nH]nc(Cc2cccc3ccccc23)n1-c1ccccc1,0.037,7,/,/,/
Cc1c(C(=O)NCCN2CCOCC2)oc2ccc(S(=O)(=O)N3CCCCCC3)cc12,2*,/,-0.59,12,0
CC(=O)c1cc2c(cc1NS(=O)(=O)c1ccc3c(c1)OCCO3)OCO2,0.11,7,4.1*,14,-1
Cc1ccc(-c2nc(C#N)c(NCc3ccco3)o2)cc1,-2.8*,-1,1.7,6,-149
Cc1cc(C)nc(N2CCC(C(=O)NC3CCCc4ccccc43)CC2)n1 (stereo unspecified),-0.39,9,0.2,6,0
CCCn1c(SCC(=O)N2CCCc3ccccc32)nc2c1c(=O)n(C)c(=O)n2C,/,7,4.2*,25,-9
COc1cc(C(=O)OCC(=O)Nc2c(F)c(F)c(F)c(F)c2F)cc(OC)c1OC,3.7*,-5,1.2,29,-4
COc1ccc(OC)c(S(=O)(=O)N2CCC(C(=O)NCCc3ccccc3)CC2)c1,0.00025,2,/,/,/
O=C(Nc1cccc(-c2cn3cccnc3n2)c1)c1ccc(Br)o1,2.4,/,0.75,5,-403
CN(C)C(=O)CSC1c2ccccc2C(=O)N1c1ccccc1 (stereo unspecified),0.6,/,/,/,/
CCN1CCN(C(=O)CCCCCn2c(=O)[nH]c3cc(C(=O)OC)ccc3c2=O)CC1,0.18,2,-0.15,20,-11
CC(C)c1ccc(C(C(=O)NC(C)(C)C)N(C(=O)CNC(=O)c2ccco2)c2cccnc2)cc1 (stereo unspecified),0.82,2,/,/,/
